# Laboratory results from ChEMBL document CHEMBL1129245, “N-heteroaryl-2-phenyl-3-(benzyloxy)piperidines: a novel class of potent orally active human NK1 antagonists” (J Med Chem, 1996).
# pIC50: −log10 of the molar value.
# Assays:
# Substance-P receptor = Substance-P receptor (Homo sapiens, UniProt P25103); experiment: Displacement of [125 I]-Tyr8 SP from the cloned human Tachykinin receptor 1 expressed in CHO cells; format: cell-based
# Oryctolagus cuniculus [1] = organism: Oryctolagus cuniculus; experiment: Displacement of [3H]diltiazem from rabbit skeletal muscle calcium channel; format: tissue-based; conditions: Muscle tissue
# Cavia porcellus = experiment: Inhibition of SP induced dermal guinea pig after peroral administration; format: functional; conditions: read-out: ID50 (the source's name)
# In short: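 Guinea pigs dosed orally with antagonist, then challenged 1 h later with intradermal substance P. Vascular leakage measured as extravasation of Evans blue dye. ID50 (mg/kg po) taken from dose-response data, 5-12 animals per data point.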
# Oryctolagus cuniculus [2] = organism: Oryctolagus cuniculus; experiment: Displacement of [3H]diltiazem from rabbit skeletal muscle calcium channel at 30 uM; format: tissue-based; conditions: Muscle tissue
# Rattus norvegicus [3] = experiment: Plasma concentration of 3 mg/kg iv after 4 hr in rats; format: ADME, organism-based; set-up: dose 3 mg/kg, route intravenous; conditions: in vivo
# In short: (§1)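 Rats given compound intravenously and orally in solution. Three rats per time point sampled for plasma drug levels. Pharmacokinetic parameters calculated from the plasma concentration–time data using standard equations. Data reported as mean ± SEM.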
# Rattus norvegicus [4] = experiment: Plasma concentration after 3 mg/kg peroral dosing in rat at 0.5 hr; format: ADME, organism-based; set-up: dose 3 mg/kg, route oral; conditions: in vivo, po
# Rattus norvegicus [5] = experiment: Plasma concentration after 3 mg/kg peroral dosing in rat at 4 hr; format: ADME, organism-based; set-up: dose 3 mg/kg, route oral; conditions: in vivo, po
# Rattus norvegicus [6] = experiment: Plasma concentration of 3 mg/kg iv after 0.5 hr in rats; format: ADME, organism-based; set-up: dose 3 mg/kg, route intravenous; conditions: in vivo; in short: as §1
# Rattus norvegicus [7] = experiment: Plasma concentration after 3 mg/kg peroral dosing in rat at 1 hr; format: ADME, organism-based; set-up: dose 3 mg/kg, route oral; conditions: in vivo, po
# Rattus norvegicus [8] = experiment: Plasma concentration of 3 mg/kg iv after 6 hr in rats; format: ADME, organism-based; set-up: dose 3 mg/kg, route intravenous; conditions: in vivo; in short: as §1
# Rattus norvegicus [9] = experiment: Plasma concentration after 3 mg/kg peroral dosing in rat at 0.083 h; format: ADME, organism-based; set-up: dose 3 mg/kg, route oral; conditions: in vivo, po
# Rattus norvegicus [10] = experiment: Plasma concentration of 3 mg/kg iv after 1 hr in rats; format: ADME, organism-based; set-up: dose 3 mg/kg, route intravenous; conditions: in vivo; in short: as §1
# Rattus norvegicus [11] = experiment: Plasma concentration of 3 mg/kg iv after 0.25 hr in rats; format: ADME, organism-based; set-up: dose 3 mg/kg, route intravenous; conditions: in vivo; in short: as §1
# [12] = Bioavailability in rat; format: ADME, organism-based; conditions: in vivo
# Rattus norvegicus [13] = experiment: Plasma concentration after 3 mg/kg peroral dosing in rat at 6 hr; format: ADME, organism-based; set-up: dose 3 mg/kg, route oral; conditions: in vivo, po
# [14] = Plasma clearance after intravenous administration iv dosing of 3 mg/kg in rat; format: ADME, organism-based; set-up: dose 3 mg/kg, route intravenous
# Rattus norvegicus [15] = experiment: Plasma concentration after 3 mg/kg peroral dosing in rat at 2 hr; format: ADME, organism-based; set-up: dose 3 mg/kg, route oral; conditions: in vivo, po
# Rattus norvegicus [16] = experiment: Plasma concentration after 3 mg/kg peroral dosing in rat at 0.25 hr; format: ADME, organism-based; set-up: dose 3 mg/kg, route oral; conditions: in vivo, po
# Rattus norvegicus [17] = experiment: Plasma concentration of 3 mg/kg iv after 2 hr in rats; format: ADME, organism-based; set-up: dose 3 mg/kg, route intravenous; conditions: in vivo; in short: as §1
# [18] = Plasma volume of distribution of the 3 mg/kg in rat; format: ADME, organism-based; set-up: dose 3 mg/kg; in short: as §1
# Rattus norvegicus [19] = experiment: Plasma concentration after 3 mg/kg peroral dosing in rat at 8 hr; format: ADME, organism-based; set-up: dose 3 mg/kg, route oral; conditions: in vivo, po
# Chain of Substance-P receptor (P25103 whole entry): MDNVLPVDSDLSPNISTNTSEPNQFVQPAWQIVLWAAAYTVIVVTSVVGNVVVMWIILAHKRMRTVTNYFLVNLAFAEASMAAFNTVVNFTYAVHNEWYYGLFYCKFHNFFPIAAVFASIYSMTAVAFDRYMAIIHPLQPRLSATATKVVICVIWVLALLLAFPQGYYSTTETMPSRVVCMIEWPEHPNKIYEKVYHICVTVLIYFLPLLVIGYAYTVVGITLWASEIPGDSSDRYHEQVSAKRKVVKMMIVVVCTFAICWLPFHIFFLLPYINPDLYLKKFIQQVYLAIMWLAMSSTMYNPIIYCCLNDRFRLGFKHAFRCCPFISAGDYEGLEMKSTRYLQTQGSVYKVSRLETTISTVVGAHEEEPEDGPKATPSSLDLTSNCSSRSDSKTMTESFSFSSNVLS
smiles,measurement,setting,value
FC(F)(F)c1cc(CO[C@H]2CCCN(Cc3n[nH]c(S)n3)[C@H]2c2ccccc2)cc(C(F)(F)F)c1,pIC50,Substance-P receptor,9.10
same,Binding affinity,Oryctolagus cuniculus [1],10 µM
NC(=O)CN1CCC[C@H](OCc2cc(C(F)(F)F)cc(C(F)(F)F)c2)[C@@H]1c1ccccc1,ED50,Cavia porcellus,0.8 mg/kg
same,Binding affinity,Oryctolagus cuniculus [2],16%
FC(F)(F)c1cc(CO[C@H]2CCCN(Cc3nnc[nH]3)[C@H]2c2ccccc2)cc(C(F)(F)F)c1,Concentration,Rattus norvegicus [3],13.2 ng/mL
same,Concentration,Rattus norvegicus [4],35.1 ng/mL
same,Concentration,Rattus norvegicus [5],11.2 ng/mL
same,Concentration,Rattus norvegicus [6],581 ng/mL
same,Concentration,Rattus norvegicus [7],33.7 ng/mL
same,Concentration,Rattus norvegicus [8],< 10 ng/mL
same,Concentration,Rattus norvegicus [9],40.1 ng/mL
same,Concentration,Rattus norvegicus [10],304 ng/mL
same,Concentration,Rattus norvegicus [11],826 ng/mL
same,pIC50,Substance-P receptor,9.66
same,bioavailability,[12],18%
same,Concentration,Rattus norvegicus [13],< 10 ng/mL
same,clearance,[14],44 mL/min/kg
same,Concentration,Rattus norvegicus [15],36.9 ng/mL
same,Concentration,Rattus norvegicus [16],116 ng/mL
same,Concentration,Rattus norvegicus [17],71.3 ng/mL
same,Vd,[18],2.6 L/kg
same,Concentration,Rattus norvegicus [19],< 10 ng/mL
